The source made the active and inactive calls. No cut-off for these calls is given here.
Key:
[1] = molecular target: T1, Botulinum neurotoxin type A (Clostridium botulinum, UniProt P0DPI0); experiment: Uncompetitive inhibition of recombinant Clostridium botulinum BoNT/A light chain (425 amino acids) using SNAP-25 as substrate preincubated for 20 followed by substrate addition measured for 25 mins by Lineweaver-Burk plot analysis
[2] = molecular target: T1, Botulinum neurotoxin type A; experiment: Inhibition of protease activity of recombinant Clostridium botulinum BoNT/A light chain (425 amino acids) using SNAP-25 as substrate preincubated for 20 followed by substrate addition measured for 25 mins by FRET analysis
In short: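 Compound (from 50X DMSO stock) preincubated 20 min with recombinant 425-aa BoNT/A LC (56 nM working solution) in 40 mM HEPES, 0.1% Triton X-100, pH 7.4. SNAPtide FRET substrate (6 µM solution) then added and read for 25 min at ex 490/em 523 nm. V0 taken from linear slopes, in duplicate at ≥4 inhibitor dilutions, normalized to DMSO. IC50 from Hill-equation fit.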

[3] = molecular target: Botulinum neurotoxin type A (Clostridium botulinum) (UniProt P0DPI0); experiment: Inhibition of BoNT/A induced paralysis in intoxicated CD1 mouse hemidiaphragm muscles assessed as increase in half paralysis time at 20 uM pretreated for 1 hr followed by intoxication
Chain of Botulinum neurotoxin type A (Clostridium botulinum) (P0DPI0 2-448 limits assumed): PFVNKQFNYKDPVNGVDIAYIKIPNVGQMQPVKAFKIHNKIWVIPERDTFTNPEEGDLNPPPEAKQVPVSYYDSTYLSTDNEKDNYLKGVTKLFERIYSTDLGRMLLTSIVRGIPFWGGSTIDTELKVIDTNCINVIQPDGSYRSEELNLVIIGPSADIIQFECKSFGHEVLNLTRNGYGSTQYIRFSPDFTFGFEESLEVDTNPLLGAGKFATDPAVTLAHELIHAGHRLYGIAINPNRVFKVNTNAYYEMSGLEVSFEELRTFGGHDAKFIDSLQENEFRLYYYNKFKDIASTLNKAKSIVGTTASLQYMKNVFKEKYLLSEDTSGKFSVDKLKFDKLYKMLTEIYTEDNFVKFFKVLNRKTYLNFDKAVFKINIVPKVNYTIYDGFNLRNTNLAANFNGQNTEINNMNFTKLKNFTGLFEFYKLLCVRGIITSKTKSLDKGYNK

[4] = molecular target: Botulinum neurotoxin type A (Clostridium botulinum) (UniProt P0DPI0); experiment: Inhibition of BoNT/A light chain mediated proteolysis of CFP and YFP tagged full-length SNAP-25 expressed in BoCells at 25 uM after 20 hrs by fluorescence assay
[5] = molecular target: Botulinum neurotoxin type A (Clostridium botulinum) (UniProt P0DPI0); conditions: 12.5 uM

T1 sequence (P0DPI0 2-448 limits assumed): as above

For `NNc1ccc2c(S(=O)(=O)N3CCc4c(Cl)cccc43)ccc(O)c2n1`, the Ki [1] was 0.895 µM, the IC50 [2] was 1.55 µM and the inhibition [3] was “Active”. For the same compound, the inhibition [4] was “inactive”.

`O=S(=O)(Nc1ccccc1)c1ccc(O)c2ncccc12` gave an IC50 [2] of 12.7 µM.

`Oc1c(C(Nc2ccccn2)c2ccccc2)ccc2cccnc12` (stereo not drawn) was tested, and the inhibition [3] was “inactive” and the inhibition [4] was “inactive”.

`O=S(=O)(c1ccc(O)c2ncccc12)N1CCCCC1` gave an IC50 [2] of 18.3 µM.

For `CCNc1ccc2c(S(=O)(=O)N3CCc4c(Cl)cccc43)ccc(O)c2n1`, the IC50 [2] was 28.6 µM.

`O=S(=O)(c1ccc(O)c2ncccc12)N1CCc2ccc(Cl)cc21` was tested, and the IC50 [2] was 12.8 µM.

For `CC(=O)NNc1ccc2c(S(=O)(=O)N3CCc4c(Cl)cccc43)ccc(O)c2n1`, the IC50 [2] was 5.39 µM, the inhibition [3] was “Active” and the inhibition [4] was “inactive”.

`CN(c1cccc(Cl)c1)S(=O)(=O)c1ccc(O)c2ncccc12` gave an IC50 [2] of 4.28 µM.

In the case of `Nc1ccc2c(S(=O)(=O)N3CCc4c(Cl)cccc43)ccc(O)c2n1`, the IC50 [2] is reported as 3.36 µM, the inhibition [3] is reported as “Active” and the inhibition [4] is reported as “Active”.

For `CN(c1ccccc1)S(=O)(=O)c1ccc(O)c2ncccc12`, the IC50 [2] was 7.19 µM.

`O=S(=O)(Nc1cccc(Cl)c1)c1ccc(O)c2ncccc12` gave an IC50 [2] of 7.32 µM.

For `CNNc1ccc2c(S(=O)(=O)N3CCc4c(Cl)cccc43)ccc(O)c2n1`, the inhibition [5] was “Active”, the IC50 [2] was 3.26 µM and the inhibition [3] was “Active”. For the same compound, the inhibition [4] was “Active”.

With `CNc1ccc2c(S(=O)(=O)N3CCc4c(Cl)cccc43)ccc(O)c2n1` the IC50 [2] was 37.6 µM.

`O=S(=O)(c1ccc(O)c2ncccc12)N1CCc2c(Cl)cccc21` was tested, and the Ki [1] was 2.03 µM, the IC50 [2] was 3.66 µM and the inhibition [3] was “Active”. For the same compound, the inhibition [4] was “Active”.

From ChEMBL document CHEMBL4041525, “Newly Designed Quinolinol Inhibitors Mitigate the Effects of Botulinum Neurotoxin A in Enzymatic, Cell-Based, and ex Vivo Assays” (J Med Chem, 2017)
